Assay outcomes as filed in PubChem.
dFosB activator – enhances mouse delta FosB homodimer DNA binding; P13346; purified delta FosB, TAMRA-CDK5 oligo fluorescence polarization; percent of positive-control signal above neutral wells; activation, % at 25 µM; 340,000 compounds, 0.99% hits; AID 493131;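 active = mean activation above about 17%, with every replicate also reaching it, limit read from the data, passing the limit was not always enough; inconclusive = only one of the two conditions met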
RAD54 branch – inhibitors of human RAD54 branch migration | Q92698 | 360,000 compounds, 0.14% hits | inhibition, % at 10.4 µM | RAD54 Holliday junction branch migration, FAM/BHQ fluorescence;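 active = mean normalized replicate activity at least 40 and at least half of replicates scoring 40 or more; inconclusive = only one of the two criteria met; inactive = mean below 40 and under half of replicates reaching 40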;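 note: inhibitors cause a drop in the FAM fluorescence signal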
Target sequence (Q92698 whole entry, looked up): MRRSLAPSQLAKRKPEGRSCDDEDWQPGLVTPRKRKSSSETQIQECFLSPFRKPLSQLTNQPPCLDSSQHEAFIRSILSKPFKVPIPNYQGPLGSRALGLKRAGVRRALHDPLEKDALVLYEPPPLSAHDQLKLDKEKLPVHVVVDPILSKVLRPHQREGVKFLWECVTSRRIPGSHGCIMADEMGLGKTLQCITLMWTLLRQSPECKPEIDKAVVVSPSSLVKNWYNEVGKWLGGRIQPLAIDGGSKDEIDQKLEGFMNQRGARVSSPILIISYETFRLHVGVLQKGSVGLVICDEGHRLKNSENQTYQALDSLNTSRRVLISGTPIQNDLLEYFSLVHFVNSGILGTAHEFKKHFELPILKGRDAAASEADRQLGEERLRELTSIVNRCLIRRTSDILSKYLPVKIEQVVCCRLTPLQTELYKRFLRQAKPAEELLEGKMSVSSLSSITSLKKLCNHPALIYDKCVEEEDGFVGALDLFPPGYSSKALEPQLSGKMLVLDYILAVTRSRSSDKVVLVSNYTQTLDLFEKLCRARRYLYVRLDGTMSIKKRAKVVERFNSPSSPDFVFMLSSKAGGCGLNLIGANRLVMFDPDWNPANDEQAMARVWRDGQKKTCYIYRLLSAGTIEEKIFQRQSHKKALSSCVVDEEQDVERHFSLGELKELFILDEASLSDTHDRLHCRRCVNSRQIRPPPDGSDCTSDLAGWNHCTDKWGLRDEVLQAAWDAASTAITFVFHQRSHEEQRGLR
MLL AF4-AF9 inh – MLL-AF4/AF9 protein interaction inhibition; P42568; AlphaScreen, biotin-AF4 peptide binding to FLAG-AF9; inhibition, % at 10 µM; 350,000 compounds, 0.47% hits; AID 651704;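 active = every replicate reaching a set inhibition limit, whatever the replicate mean, cut at about 25% in these data; inconclusive = mean inhibition reaches that limit but some replicates miss it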
S100A4 MyoIIA – S100A4-myosin IIA interaction inhibition | S100A4/TAMRA-MyoIIA peptide fluorescence polarization | P26447 | AID 652163 | 360,000 compounds, 0.14% hits | inhibition, % at 10.7 µM;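 active = mean inhibition of at least 70% across replicates, with every replicate also reaching that level; inconclusive = mean inhibition reaches 70% but some replicates fall short; inactive = mean inhibition below 70%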
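Assay system: human S100A4 monomer with TAMRA-labelled myosin IIA peptide / Buffer or medium: Calcium-containing HEPES buffer, pH 7.2 / Reagent: TAMRA-labelled myosin IIA heavy-chain peptide probe, 5 nM / Compound: one dose per compound / Timing: polarization read 5 min after assay mix addition, stable 5–60 min / Benchmarks: neutral control DMSO, positive control TFP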
RAD52 anneal inh – blocks human RAD52 DNA annealing; inhibition, % at 18.7 µM; recombinant RAD52 DNA annealing, FRET fluorescence; 360,000 compounds, 0.46% hits;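 active = every replicate showing at least 50% inhibition; inconclusive = mean inhibition at least 50% but not in every replicate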
Of the large screens only hits and unclear results are named; the others gave an inactive call. A selection: hits, their analogues and other compounds. The true share with any hit is near 1.5%.

Cn1nc(CC(=O)Nc2ccc(N3CCN(C(=O)OC(C)(C)C)CC3)cc2)c2ccccc2c1=O	dFosB activator 21 (no result: MLL AF4-AF9 inh, S100A4 MyoIIA, RAD52 anneal inh)
Cc1ccc(S(=O)(=O)N(C)C[C@@H]2Oc3ccc(NC(=O)Nc4c(C)noc4C)cc3CC(=O)N([C@@H](C)CO)C[C@@H]2C)cc1	RAD54 branch 55 (no result: dFosB activator)
CCCCCc1cc(=O)oc2c(C(CCN(CC)CC)c3cc(OC)c(OC)c(OC)c3)c(OC)cc(OC)c12 (stereo unspecified)	RAD52 anneal inh 57.5
Cc1noc(C)c1S(=O)(=O)N(C)C[C@@H]1Oc2ccc(NC(=O)C3CC3)cc2CC(=O)N([C@@H](C)CO)C[C@H]1C	S100A4 MyoIIA 142 (no result: dFosB activator)
CC(=O)N1[C@H](C(=O)NCCCN(C)C)[C@@H](CO)[C@@H]2Cn3c(ccc(-c4cccc(F)c4)c3=O)[C@@H]21	S100A4 MyoIIA 100.8 (no result: dFosB activator)
C[C@@H]1CN([C@H](C)CO)C(=O)c2cc(NC(=O)C3CC3)ccc2O[C@@H]1CN(C)C(=O)Nc1ccc2c(c1)OCO2	S100A4 MyoIIA 103 (no result: dFosB activator)
CCCNC(=O)C[C@H]1C[C@H]2c3cc(NC(=O)Nc4ccccc4F)ccc3O[C@H]2[C@@H](CO)O1	none (no result: dFosB activator)
CCOC(=O)[C@H]1[C@@H]2C(=O)N3CCC[C@H]3[C@H](O[Si](C(C)C)(C(C)C)C(C)C)[C@H]2C=C2CCN(S(=O)(=O)c3ccc(C)cc3)C[C@H]21	none (no result: dFosB activator, RAD54 branch)
C[C@@H]1CN([C@@H](C)CO)C(=O)Cc2cc(NC(=O)C3CC3)ccc2O[C@H]1CN(C)Cc1ccccc1	none (no result: dFosB activator)
Cc1ccc(/C=N/Nc2cc(C)nc(NCc3ccccc3)n2)cc1	dFosB activator 55 (no result: RAD54 branch)
C[C@@H]1CN([C@H](C)CO)C(=O)c2cccc(NC(=O)Nc3ccc(C(F)(F)F)cc3)c2O[C@@H]1CN(C)CC1CCCCC1	RAD52 anneal inh 57 (no result: dFosB activator)
CCCC(=O)Nc1ccc2c(c1)OC[C@@H](C)N(Cc1cncnc1)C[C@@H](C)[C@@H](OC)CN(C)C2=O	MLL AF4-AF9 inh 44 (no result: dFosB activator)
Cc1noc(C)c1NC(=O)N[C@H]1C=C[C@H](CC(=O)N2CCCCC2)O[C@H]1CO	none (no result: dFosB activator)
O=C(/C=C/c1ccccc1)c1ccc(NC2=NCCCS2)cc1	none
CCOc1ccccc1/C=N/N1CCN(Cc2ccccc2)CC1	MLL AF4-AF9 inh 27.5
C[C@@H]1CN([C@@H](C)CO)C(=O)c2cc(NS(=O)(=O)c3ccc(F)cc3)ccc2O[C@@H](C)CCCCO[C@@H]1CN(C)S(=O)(=O)c1ccc(Cl)cc1	none (no result: dFosB activator)
CC(C)(C)OC(=O)N[C@@H](Cc1ccccc1)c1nnc(SCC(=O)O)o1	none (no result: MLL AF4-AF9 inh, S100A4 MyoIIA, RAD52 anneal inh)
COc1cccc(-c2ccc3c(c2)[C@@H]2[C@@H](CCN2C(=O)C2CCC2)[C@H](CO)N3)c1	none (no result: dFosB activator, MLL AF4-AF9 inh, S100A4 MyoIIA, RAD52 anneal inh)
COc1cc(/C=C/c2sc3ccccc3[n+]2CCCS(=O)(=O)[O-])ccc1O	dFosB activator 241 (no result: RAD54 branch)
O=C(C[C@H]1CC[C@@H]2[C@H](COC[C@H](O)CN2S(=O)(=O)c2ccccc2)O1)NCC1CCCCC1	RAD52 anneal inh 55 (no result: dFosB activator)
COc1ccc2c3c(n(C)c2c1)[C@H](CO)N(C(=O)CN(C)C)CC31CCN(C(=O)NC(C)C)CC1	none (no result: dFosB activator, RAD54 branch)
CC(=O)N1[C@H](C(=O)N[C@H](C)c2ccccc2)[C@@H](CO)[C@@H]2Cn3c(cccc3=O)[C@@H]21	S100A4 MyoIIA 109.8 (no result: dFosB activator)
COc1ccc(CN2CC3(C2)CN(C(=O)CN(C)C)[C@H](CO)c2[nH]c4cc(OC)ccc4c23)cc1	RAD52 anneal inh 69 (no result: dFosB activator, RAD54 branch)
O=C(c1ccccc1)[C@H]1CC=CC[C@H]1C(=O)O	none (no result: MLL AF4-AF9 inh, S100A4 MyoIIA, RAD52 anneal inh)
Cc1cc(C)c(NC(=O)Cn2cnc3c(oc4ccccc43)c2=O)c(C)c1	dFosB activator 52 (no result: RAD54 branch)
CN(C)c1ccc(C=Cc2nccc3ccccc23)cc1	S100A4 MyoIIA 87.8 (no result: dFosB activator)
Cc1noc(C)c1S(=O)(=O)N(C)C[C@@H]1Oc2ccc(NS(=O)(=O)c3cccs3)cc2CC(=O)N([C@@H](C)CO)C[C@H]1C	MLL AF4-AF9 inh 26 (no result: dFosB activator)
C[C@H](CO)N1C[C@H](C)[C@H](CN(C)CC2CC2)Oc2cc(C#CCN(C)C)ccc2S1(=O)=O	none (no result: dFosB activator)
CC(C)NC(=O)N(C)C[C@H]1Oc2ccc(NC(=O)CCC(F)(F)F)cc2C(=O)N([C@@H](C)CO)C[C@H]1C	none (no result: dFosB activator)
CC(C)NC(=O)N(C)C[C@H]1OCCCC[C@H](C)Oc2ccc(NS(=O)(=O)c3ccc(F)cc3)cc2C(=O)N([C@@H](C)CO)C[C@@H]1C	none (no result: dFosB activator)
COc1cccc(/C=N/Nc2nc(Nc3ccc([N+](=O)[O-])cc3)nc(N3CCCC3)n2)c1O	dFosB activator 67
Cc1cc(=O)[nH]c(SCC(=O)Nc2nnc(CC(C)C)s2)n1	none (no result: MLL AF4-AF9 inh, S100A4 MyoIIA, RAD52 anneal inh)
Cc1n[nH]c(C)c1Sc1ccccc1[N+](=O)[O-]	none (no result: RAD54 branch)
O=C(C1CCCC1)N1CC[C@@H]2[C@H](CO)Nc3ccc(C4=CCCCC4)cc3[C@@H]21	MLL AF4-AF9 inh 34 (no result: dFosB activator, RAD54 branch)
CN(C)C(=O)[C@H]1[C@H](CO)[C@H]2Cn3c(cccc3=O)[C@@H]1N2C(=O)c1ccccc1	S100A4 MyoIIA 126.3 (no result: dFosB activator)
CC1COCC(C)N1C1=C(Cl)C(=O)c2ccccc2C1=O (stereo unspecified)	MLL AF4-AF9 inh 27
Fc1ccc(-[n+]2nc(Nc3ccccc3)sc2-c2c3ccccc3cc3ccccc23)cc1	dFosB activator 31 (no result: MLL AF4-AF9 inh)
C[C@H](CO)N1C[C@H](C)[C@@H](CN(C)C)OCCCC[C@H](C)Oc2ccc(NC(=O)NC3CCCCC3)cc2C1=O	none (no result: dFosB activator)
O=C(C[C@@H]1CC[C@H]2[C@@H](COC[C@H](O)CN2C(=O)c2cnccn2)O1)NCc1ccc(Oc2ccccc2)cc1	none (no result: dFosB activator, MLL AF4-AF9 inh, S100A4 MyoIIA, RAD52 anneal inh)
CO[C@H]1CN(C)C(=O)c2ccc(NS(C)(=O)=O)cc2OC[C@@H](C)N(C(=O)CN(C)C)C[C@@H]1C	none (no result: dFosB activator)
CCOc1nc(N=C(N)N)nc2c(C)cccc12	RAD54 branch 60 (no result: MLL AF4-AF9 inh, S100A4 MyoIIA, RAD52 anneal inh)
CCCCCC[n+]1ccccc1/C=C/c1ccc(N(C)C)cc1	S100A4 MyoIIA 93 (no result: dFosB activator)
O=C(C[C@@H]1CC[C@H](NC(=O)NC2CCCC2)[C@@H](CO)O1)NCc1ccc(F)cc1	none (no result: dFosB activator)
Cc1ccc(-n2ncc3c(=O)n(CC(=O)Nc4cccc(Cl)c4)cnc32)cc1C	dFosB activator 42 (no result: MLL AF4-AF9 inh, S100A4 MyoIIA, RAD52 anneal inh)
O=C(CNC(=O)c1ccccc1)N/N=C/c1cc(Br)ccc1O	none
C[C@@H]1CN([C@H](C)CO)S(=O)(=O)c2ccc(C#CCN(C)C)cc2O[C@@H]1CN(C)CC1CC1	S100A4 MyoIIA 96.4 (no result: dFosB activator)
CO[C@@H]1CN(C)C(=O)c2ccc(NC(=O)c3ccc(F)cc3)cc2OC[C@@H](C)N(C(=O)CC2CC2)C[C@H]1C	none (no result: dFosB activator)
C[C@@H]1CN([C@@H](C)CO)C(=O)c2cccc(N(C)C)c2O[C@@H]1CN(C)C(=O)Nc1cccc2ccccc12	S100A4 MyoIIA 81 (no result: dFosB activator)
